# Experimental data taken from ChEMBL document CHEMBL1134641, “Progress toward the development of a safe and effective agent for treating reentrant cardiac arrhythmias: synthesis and evaluation of ibutilide analogues with enhanced metabolic stability and diminished proarrhythmic potential” (2001).
# Assays:
# Oryctolagus cuniculus [1] = organism: Oryctolagus cuniculus; test: Mean dose at which EADs (early after depolarizations) began to develop in rabbits; format: functional
# In short: (§1)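 Male New Zealand white rabbits (2.5-3.5 kg), anesthetized and instrumented. Methoxamine infused at 10 µg/kg/min; baseline taken after 15 min. Compound in 0.1 M fumaric acid/EtOH diluted with saline, infused IV at 5 mg/kg over 30 min. Readouts: QTc and MAPD90 maxima vs methoxamine baseline, with accumulated dose, and dose at EAD or PVT onset. ANOVA, p ≤ 0.05.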
# Oryctolagus cuniculus [2] = organism: Oryctolagus cuniculus; test: Mean dose at which PVTs (Polymorphic ventricular tachyarrhythmias) were observed in rabbits; format: functional, Cardiac ventricle; in short: as §1
# Oryctolagus cuniculus [3] = organism: Oryctolagus cuniculus; test: Maximum increase in the ventricular monophasic action potential duration at 90% repolarization from the methoxamine infusion baseline in rabbits; format: functional, Cardiac ventricle; in short: as §1
# Oryctolagus cuniculus [4] = test: In vivo evaluation of potential efficacy observed as the maximum increase in QTc interval from the methoxamine infusion baseline in rabbits; format: functional; in short: as §1
# Oryctolagus cuniculus [5] = organism: Oryctolagus cuniculus; test: Mean dose of test compound at which a statistically significant increase was first observed and the dose for the maximum increase in MAPD90 in rabbits (0.1-0.25); format: functional; in short: as §1
# Oryctolagus cuniculus [6] = organism: Oryctolagus cuniculus; test: Mean dose of test compound at which a statistically significant increase was first observed and the dose for the maximum increase in QTc interval in rabbits (0.1-1.0); format: functional
# In short: (§2)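 Male New Zealand white rabbits (2.5-3.5 kg), anesthetized and instrumented. Methoxamine infused at 10 µg/kg/min; methoxamine baseline taken after 15 min. Compound, dissolved in 0.1 M fumaric acid in absolute EtOH and diluted with saline, given as a continuous iv infusion of 5 mg/kg over 30 min. QTc (QT/√RR) and MAPD90 followed over time; cumulative mg/kg dose recorded at first significant rise (one-way ANOVA, p≤0.05) and at maximum rise.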
# Oryctolagus cuniculus [7] = organism: Oryctolagus cuniculus; test: Mean dose of test compound at which a statistically significant increase was first observed and the dose for the maximum increase in QTc interval in rabbits (0.1-0.25); format: functional; in short: as §2
# Oryctolagus cuniculus [8] = organism: Oryctolagus cuniculus; test: Mean dose of test compound at which a statistically significant increase was first observed and the dose for the maximum increase in MAPD90 in rabbits (0.1-0.5); format: functional; in short: as §1
# Oryctolagus cuniculus [9] = organism: Oryctolagus cuniculus; test: Mean dose of test compound at which a statistically significant increase was first observed and the dose for the maximum increase in QTc interval in rabbits; format: functional; in short: as §2
# Oryctolagus cuniculus [10] = organism: Oryctolagus cuniculus; test: Mean dose of test compound at which a statistically significant increase was first observed and the dose for the maximum increase in MAPD90 in rabbits (0.25-5.0); format: functional; in short: as §2
# Homo sapiens = organism: Homo sapiens; test: Metabolic stability in relative to 31E observed on incubation with human liver microsomes; format: functional; settings: Microsome
# In short: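 Pooled human liver microsomes, 1 mg protein/mL, in 50 mM potassium phosphate pH 7.4. Substrate at 0.4-0.5 µM final; preincubated at 37 °C, then started with an NADPH-generating system (isocitrate/isocitrate dehydrogenase). Aliquots taken up to 20 min and quenched in acetonitrile. Remaining substrate measured by reversed-phase HPLC with fluorescence detection. Log-concentration vs time slope taken; ratio reported as reference slope/test slope; values >20 treated as stable. Three experiments.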
# Oryctolagus cuniculus [11] = organism: Oryctolagus cuniculus; test: Mean dose of test compound at which a statistically significant increase was first observed and the dose for the maximum increase in MAPD90 in rabbits (0.1-5.0); format: functional; in short: as §1
# Oryctolagus cuniculus [12] = organism: Oryctolagus cuniculus; test: Mean dose of test compound at which a statistically significant increase was first observed and the dose for the maximum increase in QTc interval in rabbits (0.1-0.5); format: functional; in short: as §2
# Oryctolagus cuniculus [13] = organism: Oryctolagus cuniculus; test: Mean dose of test compound at which a statistically significant increase was first observed and the dose for the maximum increase in MAPD90 in rabbits (0.1-2.0); format: functional; in short: as §1
# Oryctolagus cuniculus [14] = organism: Oryctolagus cuniculus; test: Mean dose of test compound at which a statistically significant increase was first observed and the dose for the maximum increase in MAPD90 in rabbits (0.25-1.0); format: functional; in short: as §2
# Oryctolagus cuniculus [15] = organism: Oryctolagus cuniculus; test: Mean dose of test compound at which a statistically significant increase was first observed and the dose for the maximum increase in QTc interval in rabbits (0.2-1.0); format: functional; in short: as §2
# Oryctolagus cuniculus [16] = organism: Oryctolagus cuniculus; test: Mean dose of test compound at which a statistically significant increase was first observed and the dose for the maximum increase in MAPD90 in rabbits (0.25-2.0); format: functional; in short: as §2
# Oryctolagus cuniculus [17] = organism: Oryctolagus cuniculus; test: Mean dose of test compound at which a statistically significant increase was first observed and the dose for the maximum increase in MAPD90 in rabbits (0.1-1.0); format: functional; in short: as §1
# Oryctolagus cuniculus [18] = organism: Oryctolagus cuniculus; test: Mean dose of test compound at which a statistically significant increase was first observed and the dose for the maximum increase in MAPD90 in rabbits (0.25-0.5); format: functional; in short: as §1
# Oryctolagus cuniculus [19] = organism: Oryctolagus cuniculus; test: Mean dose of test compound at which a statistically significant increase was first observed and the dose for the maximum increase in QTc interval in rabbits (0.25-5.0); format: functional; in short: as §2
# Oryctolagus cuniculus [20] = organism: Oryctolagus cuniculus; test: Mean dose of test compound at which a statistically significant increase was first observed and the dose for the maximum increase in MAPD90 in rabbits (0.5-2.0); format: functional; in short: as §2
# Oryctolagus cuniculus [21] = organism: Oryctolagus cuniculus; test: Mean dose of test compound at which a statistically significant increase was first observed and the dose for the maximum increase in MAPD90 in rabbits; format: functional; in short: as §1
# Oryctolagus cuniculus [22] = organism: Oryctolagus cuniculus; test: Mean dose of test compound at which a statistically significant increase was first observed and the dose for the maximum increase in MAPD90 in rabbits (0.5-1.0); format: functional; in short: as §2
SMILES,Dose (Oryctolagus cuniculus [1]),Dose (Oryctolagus cuniculus [2]),MAPD90 (Oryctolagus cuniculus [3]),QTc interval (Oryctolagus cuniculus [4]),Dose (Oryctolagus cuniculus [9]),Metabolic stability relative to 31E (Homo sapiens),also measured
CCN(CCCCCC(C)(F)F)CCC[C@H](O)c1ccc(NS(C)(=O)=O)cc1,0.3 mg/kg,0.3 mg/kg,92 ms,106 ms,,,Dose (Oryctolagus cuniculus [5]): 0.25 mg/kg; Dose (Oryctolagus cuniculus [6]): 1 mg/kg
CCN(CCCCCCC(F)F)CCC[C@H](O)c1ccc(NS(C)(=O)=O)cc1,0.5 mg/kg,0.25 mg/kg,58 ms,118 ms,,,Dose (Oryctolagus cuniculus [7]): 0.25 mg/kg; Dose (Oryctolagus cuniculus [8]): 0.5 mg/kg
CCCCCCCN(CC)CCC[C@H](O)c1ccc(NS(C)(=O)=O)cc1,1.6 mg/kg,0.2 mg/kg,105 ms,145 ms,0.25 mg/kg,,Dose (Oryctolagus cuniculus [10]): 5 mg/kg
CCN(CCCCCCCF)CCC[C@H](O)c1ccc(NS(C)(=O)=O)cc1,0.25 mg/kg,0.9 mg/kg,76 ms,105 ms,,400%,Dose (Oryctolagus cuniculus [7]): 0.25 mg/kg; Dose (Oryctolagus cuniculus [11]): 5 mg/kg
CCN(CCCCCCCF)CCCCc1ccc(NS(C)(=O)=O)cc1,1 mg/kg,0.1 mg/kg,52 ms,96 ms,,100%,Dose (Oryctolagus cuniculus [12]): 0.5 mg/kg; Dose (Oryctolagus cuniculus [13]): 2 mg/kg
CCCCCCCN(CC)CCC[C@@H](O)c1ccc(NS(C)(=O)=O)cc1,0.2 mg/kg,0.3 mg/kg,69 ms,112 ms,0.25 mg/kg,100%,Dose (Oryctolagus cuniculus [14]): 1 mg/kg
CCN(CCCCC(C)(C)F)CCCC(O)c1ccc(NS(C)(=O)=O)cc1 (configuration not stated),1.4 mg/kg,3.6 mg/kg,178 ms,174 ms,,,Dose (Oryctolagus cuniculus [15]): 1 mg/kg; Dose (Oryctolagus cuniculus [16]): 2 mg/kg
CCN(CCCCCC(C)F)CCC[C@H](O)c1ccc(NS(C)(=O)=O)cc1 (some centres not stated),0.2 mg/kg,0.4 mg/kg,90 ms,130 ms,,> 2000%,Dose (Oryctolagus cuniculus [7]): 0.25 mg/kg; Dose (Oryctolagus cuniculus [17]): 1 mg/kg
CCN(CCCCCC(C)(F)F)CCCC(O)c1ccc(NS(C)(=O)=O)cc1 (configuration not stated),0.4 mg/kg,0.7 mg/kg,118 ms,96 ms,0.25 mg/kg,,Dose (Oryctolagus cuniculus [14]): 1 mg/kg
CCN(CCCCCC(F)F)CCC[C@H](O)c1ccc(NS(C)(=O)=O)cc1,0.2 mg/kg,0.3 mg/kg,123 ms,154 ms,,,Dose (Oryctolagus cuniculus [7]): 0.25 mg/kg; Dose (Oryctolagus cuniculus [18]): 0.5 mg/kg
CCN(CCCCCC(C)(C)F)CCCCc1ccc(NS(C)(=O)=O)cc1,,,90 ms,105 ms,,300%,Dose (Oryctolagus cuniculus [19]): 5 mg/kg; Dose (Oryctolagus cuniculus [10]): 5 mg/kg
CCN(CCCCCC(C)(C)F)CCC[C@H](O)c1ccc(NS(C)(=O)=O)cc1,,,,,,> 2000%,
CCN(CCCCCC(C)(C)F)CCC[C@H](O)c1ccc(NS(C)(=O)=O)cc1 [TRECETILIDE],,,69 ms,83 ms,,,Dose (Oryctolagus cuniculus [11]): 5 mg/kg; Dose (Oryctolagus cuniculus [6]): 1 mg/kg
CCN(CCCCCC(F)F)CCCC(O)c1ccc(NS(C)(=O)=O)cc1 (configuration not stated),,,,,,> 2000%,
CCN(CCCCCC(C)(C)F)CCC[C@@H](O)c1ccc(NS(C)(=O)=O)cc1,0.5 mg/kg,0.27 mg/kg,59 ms,92 ms,,,Dose (Oryctolagus cuniculus [7]): 0.25 mg/kg; Dose (Oryctolagus cuniculus [5]): 0.25 mg/kg
CCN(CC/C=C/c1ccc(NS(C)(=O)=O)cc1)CCCCCC(C)F (configuration not stated),0.3 mg/kg,1.5 mg/kg,133 ms,75 ms,2 mg/kg,300%,Dose (Oryctolagus cuniculus [20]): 2 mg/kg
CCN(CCCCCC(C)F)CCCC(O)c1ccc(NS(C)(=O)=O)cc1.O=C(O)/C=C/C(=O)O (configuration not stated),0.3 mg/kg,0.2 mg/kg,143 ms,166 ms,0.25 mg/kg,1300%,Dose (Oryctolagus cuniculus [21]): 0.25 mg/kg
CCN(CCCCCC(C)F)CCCCc1ccc(NS(C)(=O)=O)cc1 (configuration not stated),0.2 mg/kg,1.1 mg/kg,56 ms,94 ms,,300%,Dose (Oryctolagus cuniculus [19]): 0.5 mg/kg; Dose (Oryctolagus cuniculus [22]): 1 mg/kg
CCCCCCCN(CC)CCCC(O)c1ccc(NS(C)(=O)=O)cc1 (configuration not stated) [IBUTILIDE],1.7 mg/kg,1 mg/kg,65 ms,85 ms,,,Dose (Oryctolagus cuniculus [19]): 5 mg/kg; Dose (Oryctolagus cuniculus [22]): 1 mg/kg
CCN(CCCCCCC(F)F)CCCC(O)c1ccc(NS(C)(=O)=O)cc1 (configuration not stated),0.3 mg/kg,0.3 mg/kg,48 ms,71 ms,0.25 mg/kg,> 2000%,Dose (Oryctolagus cuniculus [21]): 0.25 mg/kg
CCN(CCCCCC(C)(C)F)CCCC(O)c1ccc(NS(C)(=O)=O)cc1 (configuration not stated),0.9 mg/kg,0.25 mg/kg,96 ms,136 ms,0.25 mg/kg,> 2000%,Dose (Oryctolagus cuniculus [22]): 1 mg/kg
